According to ChEMBL document CHEMBL1123067, “Evaluation of the brain-specific delivery of radioiodinated (iodophenyl)alkyl-substituted amines coupled to a dihydropyridine carrier” (J Med Chem, 1985):

Assays:
Type in all cases: ADME, organism-based
Rattus norvegicus [1] = test: Distribution of radioactivity in blood tissues of Sprague-Dawley rats after 15 min injecton by intravenously; 0.35-0.37; settings: in vivo, iv, 0.25 h
Method in brief: (§1)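 Female Sprague-Dawley rats, 10–12 weeks old (170–200 g), fed ad libitum. The ¹²⁵I-labelled agent was dissolved in minimal Me2SO, diluted with saline to a final 20% Me2SO, filtered (0.22 μm), and injected into a lateral tail vein under ether anaesthesia. Tissues were counted against samples of the injected solution and expressed as % injected dose/g (mean, range). Brain/blood ratio is from the means.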

Rattus norvegicus [2] = test: Distribution of radioactivity in blood tissues of Sprague-Dawley rats after 5 min injecton by intravenously; 0.34-0.48; settings: in vivo, iv; method in brief: as §1
Rattus norvegicus [3] = test: Distribution of radioactivity in liver tissues of Sprague-Dawley rats after 15 min injecton by intravenously; 4.01-4.81; settings: in vivo, iv, 0.25 h
Rattus norvegicus [4] = test: Distribution of radioactivity in liver tissues of Sprague-Dawley rats after 60 min injecton by intravenously; 0.75-1.14; settings: in vivo, iv, 1 h
Rattus norvegicus [5] = test: Distribution of radioactivity in kidney tissues of Sprague-Dawley rats after 5 min injecton by intravenously; 13.02-19.07; settings: in vivo, iv
Rattus norvegicus [6] = test: Distribution of radioactivity in brain tissues of Sprague-Dawley rats after 5 min injecton by intravenously; 0.02-0.03; settings: in vivo, iv; method in brief: as §1
Rattus norvegicus [7] = test: Distribution of radioactivity in lung tissues of Sprague-Dawley rats after 60 min injecton by intravenously; 0.3-0.36; settings: in vivo, iv, 1 h
Rattus norvegicus [8] = test: Distribution of radioactivity in brain tissues of Sprague-Dawley rats after 60 min injecton by intravenously; 0.02-0.03; settings: in vivo, iv, 1 h; method in brief: as §1
Rattus norvegicus [9] = test: Distribution of radioactivity in liver tissues of Sprague-Dawley rats after 5 min injecton by intravenously; 6.76-10.44; settings: in vivo, iv
Rattus norvegicus [10] = test: Distribution of radioactivity in lung tissues of Sprague-Dawley rats after 5 min injecton by intravenously; 0.47-0.56; settings: in vivo, iv
Rattus norvegicus [11] = test: Distribution of radioactivity in heart tissues of Sprague-Dawley rats after 5 min injecton by intravenously; 0.24-0.29; settings: in vivo, iv
Rattus norvegicus [12] = test: Distribution of radioactivity in blood tissues of Sprague-Dawley rats after 60 min injecton by intravenously; 0.25-0.32; settings: in vivo, iv, 1 h; method in brief: as §1
Rattus norvegicus [13] = test: Distribution of radioactivity in heart tissues of Sprague-Dawley rats after 15 min injecton by intravenously; 0.24-0.28; settings: in vivo, iv, 0.25 h; method in brief: as §1
Rattus norvegicus [14] = test: Distribution of radioactivity in lung tissues of Sprague-Dawley rats after 15 min injecton by intravenously; 0.4-0.54; settings: in vivo, iv, 0.25 h
Rattus norvegicus [15] = test: Distribution of radioactivity in brain tissues of Sprague-Dawley rats after 15 min injecton by intravenously; 0.03-0.03; settings: in vivo, iv, 0.25 h; method in brief: as §1
Rattus norvegicus [16] = test: Distribution of radioactivity in kidney tissues of Sprague-Dawley rats after 60 min injecton by intravenously; 0.48-0.72; settings: in vivo, iv, 1 h
Rattus norvegicus [17] = test: Distribution of radioactivity in heart tissues of Sprague-Dawley rats after 60 min injecton by intravenously; 0.19-0.23; settings: in vivo, iv, 1 h
Rattus norvegicus [18] = test: Distribution of radioactivity in kidney tissues of Sprague-Dawley rats after 15 min injecton by intravenously; 1.12-2.04; settings: in vivo, iv, 0.25 h

Distribution (Rattus norvegicus [1]): 0.36%
Distribution (Rattus norvegicus [2]): 0.39%
Distribution (Rattus norvegicus [3]): 4.33%
Distribution (Rattus norvegicus [4]): 0.93%
Distribution (Rattus norvegicus [5]): 16.46%
Distribution (Rattus norvegicus [6]): 0.03%
Distribution (Rattus norvegicus [7]): 0.32%
Distribution (Rattus norvegicus [8]): 0.02%
Distribution (Rattus norvegicus [9]): 8.03%
Distribution (Rattus norvegicus [10]): 0.47%
Distribution (Rattus norvegicus [11]): 0.25%
Distribution (Rattus norvegicus [12]): 0.27%
Distribution (Rattus norvegicus [13]): 0.26%
Distribution (Rattus norvegicus [14]): 0.47%
Distribution (Rattus norvegicus [15]): 0.03%
Distribution (Rattus norvegicus [16]): 0.56%
Distribution (Rattus norvegicus [17]): 0.2%
Distribution (Rattus norvegicus [18]): 1.46%
SMILES: C[n+]1cccc(C(=O)NCCc2ccc([125I])cc2)c1
